According to ChEMBL document CHEMBL4765255, “Design and synthesis of Imidazo[1,2-b]pyridazine IRAK4 inhibitors for the treatment of mutant MYD88 L265P diffuse large B-cell lymphoma” (Eur J Med Chem, 2020):
Active and inactive are the calls of the source.

Tests used:
[1] = biological target: T1, Interleukin-1 receptor-associated kinase 4 (Homo sapiens, UniProt Q9NWZ3); experiment: Inhibition of recombinant human His-tagged full length IRAK4 expressed in baculovirus expression system using Ser/Thr07 peptide as substrate incubated for 1 hr by Z'lyte assay
T1 sequence (Q9NWZ3 whole entry): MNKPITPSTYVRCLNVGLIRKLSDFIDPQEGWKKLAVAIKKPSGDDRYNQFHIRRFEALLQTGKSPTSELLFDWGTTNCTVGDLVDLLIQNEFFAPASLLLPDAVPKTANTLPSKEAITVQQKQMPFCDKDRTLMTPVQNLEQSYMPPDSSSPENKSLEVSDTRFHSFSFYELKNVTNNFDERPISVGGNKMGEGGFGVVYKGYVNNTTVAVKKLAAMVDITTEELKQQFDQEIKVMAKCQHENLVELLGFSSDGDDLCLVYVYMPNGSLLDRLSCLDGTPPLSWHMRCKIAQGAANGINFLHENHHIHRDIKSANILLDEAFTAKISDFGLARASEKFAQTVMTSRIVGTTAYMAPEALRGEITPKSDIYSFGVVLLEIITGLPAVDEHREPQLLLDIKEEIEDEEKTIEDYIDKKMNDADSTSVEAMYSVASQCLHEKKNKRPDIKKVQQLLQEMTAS

Ramos = experiment: Cytotoxicity against human Ramos cells harboring MYD88 assessed as reduction in cell viability incubated for 72 hrs by CCK-8 assay; type: functional, cell-based
TMD8 [2] = experiment: Cytotoxicity against human TMD8 cells harboring MYD88 L265P mutant assessed as reduction in cell viability incubated for 72 hrs by CCK-8 assay; type: functional, cell-based; details: TMD8, 72 h
OCI-Ly10 = experiment: Cytotoxicity against human OCILY10 cells harboring MYD88 L265P mutant assessed as reduction in cell viability incubated for 72 hrs by CCK-8 assay; type: functional, cell-based; details: OCI-Ly10, 72 h
HT = experiment: Cytotoxicity against human HT cells harboring MYD88 assessed as reduction in cell viability incubated for 72 hrs by CCK-8 assay; type: functional, cell-based
[3] = tested on: Receptor-type tyrosine-protein kinase FLT3 (Homo sapiens), P36888 [UNDEFINED MUTATION]; experiment: Inhibition of FLT3-ITD mutant (unknown origin) at 0.1 uM incubated for 1 hr by ELISA relative to control
In short: (§1)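 Part of a 20-kinase panel tested at 0.1 μM compound. Kinase inhibition measured by ELISA following previously described protocols.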

TMD8 [4] = experiment: Cytotoxicity against human TMD8 cells harboring MYD88 L265P mutant assessed as combination index at 0.3 uM in presence of ibrutinib incubated for 72 hrs by CCK-8 assay; type: functional
In short: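 TMD8 cells (RPMI1640, 10% FBS, penicillin–streptomycin, 0.05 mM 2-mercaptoethanol, 37 °C, 5% CO2), seeded at 10000-12000 cells/well, exposed to ibrutinib plus IRAK4 inhibitor at varied concentrations for 72 h. Viability read by CCK-8; combination index computed with CalcuSyn, CI below 1 taken as synergy.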

[5] = biological target: T2, Interleukin-1 receptor-associated kinase 4 (Homo sapiens) (UniProt Q9NWZ3); experiment: Inhibition of IRAK4 in human TMD8 cells assessed as decrease in IRAK4 Thr345/Ser346 phosphorylation incubated for 2 hrs by Western blot analysis; type: cell-based; details: dose 0.3-10 µM
T2 sequence (whole entry): T1 sequence (Q9NWZ3 whole entry)
In short: (§2)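 OCI-LY10 or TMD8 cells, about 2×10^6 per well, treated with compound or DMSO for 2 h. Cells washed twice with PBS, lysed, then Western blotted for p-IRAK4 (Thr-345/Ser-346), p-IKKβ and p-p65. Bands quantified densitometrically; significance thresholds p<0.05, 0.01, 0.001.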

[6] = biological target: T2, Interleukin-1 receptor-associated kinase 4 (Homo sapiens); experiment: Inhibition of IRAK4 in human TMD8 cells assessed as decrease in NF-kappaB phosphorylation at 0.3 to 10 uM incubated for 2 hrs by Western blot analysis; type: cell-based; details: dose 0.3-10 µM; in short: as §2
[7] = biological target: T2, Interleukin-1 receptor-associated kinase 4 (Homo sapiens); experiment: Inhibition of IRAK4 in human TMD8 cells assessed as decrease in IKKbeta phosphorylation at 0.3 to 10 uM incubated for 2 hrs by Western blot analysis; type: cell-based; details: dose 0.3-10 µM; in short: as §2
[8] = biological target: T2, Interleukin-1 receptor-associated kinase 4 (Homo sapiens); experiment: Inhibition of IRAK4 in human OCILY10 cells assessed as decrease in IRAK4 Thr345/Ser346 phosphorylation incubated for 2 hrs by Western blot analysis; type: cell-based; details: dose 0.3-10 µM; in short: as §2
[9] = biological target: T2, Interleukin-1 receptor-associated kinase 4 (Homo sapiens); experiment: Inhibition of IRAK4 in human OCI-LY10 cells assessed as decrease in IKKbeta phosphorylation at 0.3 to 10 uM incubated for 2 hrs by Western blot analysis; type: cell-based; details: OCILY10, dose 0.3-10 µM; in short: as §2
[10] = biological target: Receptor-type tyrosine-protein kinase FLT3 (Homo sapiens) (UniProt P36888); experiment: Inhibition of FLT3 (unknown origin) at 0.1 uM incubated for 1 hr by ELISA relative to control; in short: as §1
[11] = biological target: T2, Interleukin-1 receptor-associated kinase 4 (Homo sapiens); experiment: Inhibition of IRAK4 in human OCI-LY10 cells assessed as decrease in NF-kappaB phosphorylation at 0.3 to 10 uM incubated for 2 hrs by Western blot analysis; type: cell-based; details: OCILY10, dose 0.3-10 µM; in short: as §2
[12] = biological target: Mast/stem cell growth factor receptor Kit (Homo sapiens) (UniProt P10721); experiment: Inhibition of c-Kit (unknown origin) at 0.1 uM incubated for 1 hr by ELISA relative to control; in short: as §1
Mast/stem cell growth factor receptor Kit (Homo sapiens), sequence (P10721 whole entry): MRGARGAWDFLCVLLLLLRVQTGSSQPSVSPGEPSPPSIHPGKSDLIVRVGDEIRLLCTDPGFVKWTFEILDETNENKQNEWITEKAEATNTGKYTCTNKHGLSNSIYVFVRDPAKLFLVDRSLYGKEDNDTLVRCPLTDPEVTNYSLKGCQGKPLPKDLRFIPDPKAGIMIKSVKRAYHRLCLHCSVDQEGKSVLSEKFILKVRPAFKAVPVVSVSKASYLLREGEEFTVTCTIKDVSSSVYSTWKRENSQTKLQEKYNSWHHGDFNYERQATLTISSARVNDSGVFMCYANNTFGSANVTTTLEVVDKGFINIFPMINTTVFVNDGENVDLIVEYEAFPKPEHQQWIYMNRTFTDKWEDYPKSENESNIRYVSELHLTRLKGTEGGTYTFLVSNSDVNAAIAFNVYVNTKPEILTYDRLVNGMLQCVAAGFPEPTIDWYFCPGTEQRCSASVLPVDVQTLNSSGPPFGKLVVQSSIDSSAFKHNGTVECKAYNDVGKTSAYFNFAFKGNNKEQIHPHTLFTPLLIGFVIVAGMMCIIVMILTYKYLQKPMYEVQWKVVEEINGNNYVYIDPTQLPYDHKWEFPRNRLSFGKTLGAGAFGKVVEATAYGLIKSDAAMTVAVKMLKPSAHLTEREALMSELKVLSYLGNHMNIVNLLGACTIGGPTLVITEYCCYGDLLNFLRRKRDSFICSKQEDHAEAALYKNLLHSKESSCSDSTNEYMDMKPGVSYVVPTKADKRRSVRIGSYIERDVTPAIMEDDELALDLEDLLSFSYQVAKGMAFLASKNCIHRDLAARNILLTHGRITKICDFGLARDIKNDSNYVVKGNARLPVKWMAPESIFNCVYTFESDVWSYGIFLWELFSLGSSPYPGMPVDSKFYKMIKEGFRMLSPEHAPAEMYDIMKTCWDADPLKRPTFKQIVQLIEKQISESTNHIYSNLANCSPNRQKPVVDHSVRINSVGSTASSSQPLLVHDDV

Receptor-type tyrosine-protein kinase FLT3 (Homo sapiens), sequence (P36888 whole entry): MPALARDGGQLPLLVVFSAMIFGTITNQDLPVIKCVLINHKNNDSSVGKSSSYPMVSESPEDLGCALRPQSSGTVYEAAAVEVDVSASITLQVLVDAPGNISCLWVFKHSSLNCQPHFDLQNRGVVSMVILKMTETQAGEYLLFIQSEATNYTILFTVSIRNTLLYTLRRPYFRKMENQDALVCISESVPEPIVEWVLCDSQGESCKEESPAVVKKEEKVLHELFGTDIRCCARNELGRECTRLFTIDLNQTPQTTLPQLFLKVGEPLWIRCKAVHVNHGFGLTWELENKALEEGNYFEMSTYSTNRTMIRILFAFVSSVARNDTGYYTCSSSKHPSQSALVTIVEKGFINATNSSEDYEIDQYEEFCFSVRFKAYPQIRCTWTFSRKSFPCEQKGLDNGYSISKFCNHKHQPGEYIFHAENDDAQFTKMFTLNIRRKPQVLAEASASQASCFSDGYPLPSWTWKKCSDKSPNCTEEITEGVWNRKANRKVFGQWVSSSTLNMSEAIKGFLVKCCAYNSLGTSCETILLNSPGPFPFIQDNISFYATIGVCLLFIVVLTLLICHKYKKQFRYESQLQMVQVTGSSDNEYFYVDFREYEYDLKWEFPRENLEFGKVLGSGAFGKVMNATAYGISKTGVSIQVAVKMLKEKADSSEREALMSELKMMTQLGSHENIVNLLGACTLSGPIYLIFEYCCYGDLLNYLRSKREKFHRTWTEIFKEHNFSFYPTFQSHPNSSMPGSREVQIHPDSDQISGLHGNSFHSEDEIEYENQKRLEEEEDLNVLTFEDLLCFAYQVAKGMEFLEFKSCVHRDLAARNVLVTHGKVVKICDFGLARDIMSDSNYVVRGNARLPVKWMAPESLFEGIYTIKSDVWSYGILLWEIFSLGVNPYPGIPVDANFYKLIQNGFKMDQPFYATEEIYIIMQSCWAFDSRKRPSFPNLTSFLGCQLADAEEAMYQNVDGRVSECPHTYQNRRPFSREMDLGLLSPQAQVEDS
Receptor-type tyrosine-protein kinase FLT3 (Homo sapiens), P36888 [UNDEFINED MUTATION], sequence (P36888 whole entry, looked up, change not shown): as the sequence (P36888 whole entry) above

**Q.** With `Cn1cc(NC(=O)c2cnc3ccc(N4CCNCC4)nn23)c(C(F)F)n1` as the molecule, how does the IC50 [1] read?
**A.** 0.0655 µM

**Q.** Which IC50 (Ramos) does the source give for `Cn1cc(NC(=O)c2cnc3ccc(N4CCC[C@@H](N)C4)nn23)c(C(F)F)n1` here?
**A.** 44.3 µM

**Q.** What about the IC50 (TMD8 [2]) of the same molecule?
**A.** 17.8 µM

**Q.** And the IC50 [1]?
**A.** 0.0087 µM

**Q.** What about the IC50 (OCI-Ly10) of the same molecule?
**A.** 10.7 µM

**Q.** And the IC50 (HT)?
**A.** 41.7 µM

**Q.** What does the source list for `Cn1cc(NC(=O)c2cnc3ccc(N[C@@H]4CCCNC4)nn23)c(C(F)F)n1`?
**A.** inhibition [3]: > 50%; CI (TMD8 [4]): 0.13; inhibition [5]: Dose-dependent effect; inhibition [6]: Active; inhibition [7]: Active; inhibition [8]: Dose-dependent effect; IC50 (Ramos): 11.4 µM; IC50 (TMD8 [2]): 1.2 µM; inhibition [9]: Active; inhibition [10]: > 50%; IC50 [1]: 0.0013 µM; inhibition [11]: Active; inhibition [12]: > 50%; IC50 (OCI-Ly10): 0.7 µM; IC50 (HT): 40.1 µM

**Q.** `Cn1cc(NC(=O)c2cnc3ccc(N[C@@H]4CCCNC4)nn23)c(C(N)=O)n1` was tested. Which IC50 [1] did it give?
**A.** 0.0125 µM

**Q.** For `Cn1cc(NC(=O)c2ncn3ccc(N4CCC[C@@H](N)C4)nc23)c(C(F)F)n1`, which IC50 (Ramos) is on record?
**A.** > 50 µM

**Q.** What about the IC50 (TMD8 [2]) of the same molecule?
**A.** > 50 µM

**Q.** What about the IC50 [1] of the same molecule?
**A.** > 1 µM

**Q.** What about the IC50 (OCI-Ly10) of the same molecule?
**A.** > 50 µM

**Q.** What about the IC50 (HT) of the same molecule?
**A.** > 50 µM

**Q.** For `Cn1cc(NC(=O)c2cnn3ccc(N4CCC[C@@H](N)C4)nc23)c(C(F)F)n1`, which IC50 (Ramos) is on record?
**A.** 19 µM

**Q.** And the IC50 (TMD8 [2])?
**A.** 7.3 µM

**Q.** And the IC50 [1]?
**A.** 0.0093 µM

**Q.** And the IC50 (OCI-Ly10)?
**A.** 5.5 µM

**Q.** What about the IC50 (HT) of the same molecule?
**A.** 29.2 µM

**Q.** What does the source list for `Cn1cc(NC(=O)c2cnc3ccc(N[C@@H]4CCCCNC4)nn23)c(C(F)F)n1`?
**A.** IC50 (Ramos): 7.2 µM; IC50 (TMD8 [2]): 1.2 µM; IC50 [1]: 0.009 µM; IC50 (OCI-Ly10): 0.8 µM; IC50 (HT): 35.9 µM

**Q.** `Cn1cc(NC(=O)c2cnc3ccc(N4CC[C@@H](N)C4)nn23)c(C(F)F)n1` was tested. Which IC50 [1] did it give?
**A.** > 1 µM

**Q.** `Cn1cc(NC(=O)c2cnc3ccc(N4CCC(N)CC4)nn23)c(C(F)F)n1` was tested. Which IC50 [1] did it give?
**A.** 0.0803 µM

**Q.** How did the IC50 (Ramos) turn out when `Cn1cc(NC(=O)c2cnc3ccc(N[C@H]4CCCNC4)nn23)c(C(F)F)n1` was run?
**A.** > 50 µM

**Q.** And the IC50 (TMD8 [2])?
**A.** 22.3 µM

**Q.** And the IC50 [1]?
**A.** 0.0362 µM

**Q.** What about the IC50 (OCI-Ly10) of the same molecule?
**A.** 22.3 µM

**Q.** And the IC50 (HT)?
**A.** > 50 µM

**Q.** How did the IC50 (Ramos) turn out when `Cn1cc(NC(=O)c2cnc3ccc(NCCN)nn23)c(C(F)F)n1` was run?
**A.** > 50 µM

**Q.** What about the IC50 (TMD8 [2]) of the same molecule?
**A.** 17.7 µM

**Q.** What about the IC50 [1] of the same molecule?
**A.** 0.0175 µM

**Q.** What about the IC50 (OCI-Ly10) of the same molecule?
**A.** 8.8 µM

**Q.** What about the IC50 (HT) of the same molecule?
**A.** > 50 µM

**Q.** Which IC50 [1] does the source give for `Cc1nn2ccc(N[C@@H]3CCCNC3)nc2c1C(=O)Nc1cn(C)nc1C(F)F` here?
**A.** > 1 µM

**Q.** How did the IC50 [1] turn out when `CC(C)n1cc(NC(=O)c2cnc3ccc(N[C@@H]4CCCNC4)nn23)c(C(F)(F)F)n1` was run?
**A.** 0.077 µM

**Q.** Which IC50 [1] does the source give for `Cc1nn(C)cc1NC(=O)c1cnc2ccc(N[C@@H]3CCCNC3)nn12` here?
**A.** > 1 µM

**Q.** For `Cn1cc(NC(=O)c2cnc3ccc(N[C@@H]4CCNC4)nn23)c(C(F)F)n1`, which IC50 (Ramos) is on record?
**A.** 45 µM

**Q.** What about the IC50 (TMD8 [2]) of the same molecule?
**A.** 8.3 µM

**Q.** And the IC50 [1]?
**A.** 0.0077 µM

**Q.** And the IC50 (OCI-Ly10)?
**A.** 3.6 µM

**Q.** And the IC50 (HT)?
**A.** > 50 µM

**Q.** What does the source list for `Cn1cc(NC(=O)c2cnc3ccc(N[C@@H]4CCCNC4)nn23)c(C#N)n1`?
**A.** IC50 (Ramos): 28.8 µM; IC50 (TMD8 [2]): 14.8 µM; IC50 [1]: 0.0408 µM; IC50 (OCI-Ly10): 5.8 µM; IC50 (HT): > 50 µM

**Q.** With `O=C(Nc1cn(C2CCOCC2)nc1C(F)(F)F)c1cnc2ccc(N[C@@H]3CCCNC3)nn12` as the molecule, how does the IC50 (Ramos) read?
**A.** > 50 µM

**Q.** What about the IC50 (TMD8 [2]) of the same molecule?
**A.** 11.1 µM

**Q.** And the IC50 [1]?
**A.** 0.0497 µM

**Q.** And the IC50 (OCI-Ly10)?
**A.** 10.5 µM

**Q.** What about the IC50 (HT) of the same molecule?
**A.** > 50 µM

**Q.** Which IC50 [1] does the source give for `Cc1nc2ccc(N[C@@H]3CCCNC3)nn2c1C(=O)Nc1cn(C)nc1C(F)F` here?
**A.** > 1 µM

**Q.** How did the IC50 [1] turn out when `CN(c1ccc2ncc(C(=O)Nc3cn(C)nc3C(F)F)n2n1)[C@@H]1CCCNC1` was run?
**A.** > 1 µM

**Q.** Which results are given for `CCn1cc(NC(=O)c2cnc3ccc(N[C@@H]4CCCNC4)nn23)c(C(F)(F)F)n1`?
**A.** IC50 (Ramos): > 50 µM; IC50 (TMD8 [2]): 6.1 µM; IC50 [1]: 0.0323 µM; IC50 (OCI-Ly10): 3.6 µM; IC50 (HT): > 50 µM

**Q.** What does the source list for `Cn1cc(NC(=O)c2cnc3ccc(N[C@@H]4CCCNC4)nn23)c(C(F)(F)F)n1`?
**A.** IC50 (Ramos): > 50 µM; IC50 (TMD8 [2]): 5.9 µM; IC50 [1]: 0.0235 µM; IC50 (OCI-Ly10): 2.8 µM; IC50 (HT): > 50 µM

**Q.** How did the IC50 [1] turn out when `O=C(Nc1cn(C2CCNCC2)nc1C(F)(F)F)c1cnc2ccc(N[C@@H]3CCCNC3)nn12` was run?
**A.** 0.0522 µM
